Test results as given in ChEMBL document CHEMBL5241063, “Synthetic and medicinal perspective of quinolines as antiviral agents” (Eur J Med Chem, 2021).

How the values were obtained:
[1] = Inhibition of HIV-1 integrase; set-up: species or system Human immunodeficiency virus 1
[2] = target: Human immunodeficiency virus type 1 reverse transcriptase (Human immunodeficiency virus 1, UniProt Q72547); assay: Inhibition of HIV-1 reverse transcriptase incubated for 90 mins by liquid scintillation counting analysis
[3] = Cytotoxicity against human RD cells by neutral red method; type: toxicity, cell-based
SNB-19 = assay: (§1) Cytotoxicity against human SNB-19 cells incubated for 24 hrs; type: toxicity, cell-based; settings: snb-19, 24 h
Vero = assay: (§2) Cytotoxicity against african green monkey Vero cells incubated for 48 hrs; type: toxicity, cell-based; settings: chlorocebus sabaeus, vero, 48 h
[4] = tested on: Human immunodeficiency virus 1; assay: Antiviral activity against HIV-1 IIIB infected in human MT2 cells assessed as inhibition of viral replication by p24 ELISA method; type: functional, organism-based; settings: Human immunodeficiency virus 1, IIIB
[5] = tested on: Human immunodeficiency virus 1; assay: Antiviral activity against HIV-1 92US657 infected in human MT2 cells assessed as inhibition of viral infection; type: functional, organism-based; settings: Human immunodeficiency virus 1, 92US657, MT2
[6] = tested on: Human immunodeficiency virus 1; assay: Antiviral activity against HIV-1 infected in human HeLa P4 cells assessed as inhibition of viral particles production; type: functional, organism-based; settings: Human immunodeficiency virus 1, HeLaP4
enterovirus D68 = assay: Antiviral activity against Enterovirus D68 US/KY/14-18953 infected in human RD cells assessed as reduction in virus induced cytopathic effect; type: functional, organism-based; settings: Enterovirus D, US/KY/14-18953, RD
[7] = Selectivity index, ratio of CC50 for cytotoxicity against human RD cells to EC50 for antiviral activity against Enterovirus D68 US/KY/14-18953 infected in human RD cells; type: toxicity, cell-based; settings: read-out: Ratio CC50/EC50
[8] = tested on: Human immunodeficiency virus 1; assay: Anti-HIV activity against HIV-1 NL4.3 infected in human MT2 cells measured after 7 days by MTT assay; type: functional, organism-based; settings: Human immunodeficiency virus 1, NL4.3, MT2, 168 h
[9] = tested on: Human immunodeficiency virus 1; assay: Anti-HIV activity against HIV-1 NL4.3 infected in human MT2 cells measured after 48 hrs by luminescence based assay; type: functional, organism-based; settings: Human immunodeficiency virus 1, NL4.3, MT2, 48 h
Ebolavirus = assay: Antiviral activity against recombinant VSV-deltaG pseudotyped GFP-tagged EBOV infected in human Huh-7 cells preincubated with cells for 1 hr followed by viral infection and measured after 16 hrs by […] assay; type: functional, organism-based; settings: Orthoebolavirus
[10] = Selectivity index, ratio of CC50 for cytotoxicity against human Huh-7 cells to IC50 for antiviral activity against recombinant VSV-deltaG pseudotyped GFP-tagged EBOV infected in human Huh-7 cells; type: toxicity, cell-based; settings: read-out: Ratio CC50/IC50
[11] = tested on: Human immunodeficiency virus 1; assay: Antiviral activity against HIV-1 infected in human CEM-SS cells assessed as reduction in virus induced cytopathic effect by XTT assay; type: functional, organism-based; settings: Human immunodeficiency virus 1, CEM-SS
[12] = Cytotoxicity against human CEM-SS cells assessed as inhibition of cell growth; type: toxicity, cell-based
Zika virus = assay: Antiviral activity against ZIKV PRVABC59; type: functional, organism-based
Summary of the method: (§3)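 Human glioblastoma SNB-19 cells were infected with ZIKV strain PRVABC59 at MOI 1. Virus production was measured by titer assay in Vero cells. Niclosamide served as positive and quality control in each antiviral assay.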

[13] = as §1; type: toxicity, cell-based; settings: SNB-19 cells
[14] = as §2; type: toxicity, cell-based; settings: chlorocebus sabaeus, Vero cells
[15] = Selectivity index, ratio of CC50 for cytotoxicity against human SNB-19 cells to EC50 for antiviral activity against ZIKV PRVABC59; type: toxicity, cell-based; settings: read-out: Ratio CC50/EC50; summary of the method: as §3
[16] = Selectivity index, ratio of CC50 for cytotoxicity against african green monkey Vero cells to EC50 for antiviral activity against ZIKV PRVABC59; type: toxicity, cell-based; settings: read-out: Ratio CC50/EC50
dengue virus type 2 = assay: Antiviral activity against Dengue virus serotype 2 infected in african green monkey Vero cells assessed as reduction in virus yield preincubated for 1 hr followed by replacement with medium containing compounds and measured after 48 hrs by crystal violet staining based plaque assay; type: functional, organism-based
[17] = Cytotoxicity against african green monkey Vero cells incubated for 48 hrs by CellTiter-Glo luminescence based assay; type: toxicity, cell-based; settings: chlorocebus sabaeus
[18] = Cytotoxicity against african green monkey Vero E6 cells by CCK8 assay; type: toxicity, cell-based, Vero C1008; settings: chlorocebus sabaeus
[19] = tested on: Human immunodeficiency virus 1; assay: Antiviral activity against HIV-1 infected in human H9 cells assessed as inhibition of viral replication; type: functional, organism-based; settings: Human immunodeficiency virus 1, H9

O=C(NNc1ccc([N+](=O)[O-])cc1[N+](=O)[O-])c1ccc2ccc(C(=O)O)c(O)c2n1
IC50 [1]: 3000 nM

COc1cc(/C=C/c2ccc3ccc(C(=O)O)c(O)c3n2)cc(O)c1O
IC50 [1]: 700 nM

O=C(O)c1ccc2ccc(/C=C/c3ccc(O)c(O)c3)nc2c1O
IC50 [1]: 2400 nM

O=C(O)c1ccc2ccc(/C=C/c3ccccc3)nc2c1O
IC50 [1]: 5300 nM

CC(C)[C@H]1C(=O)OC[C@@H](NC(=O)c2nc3ccccc3cc2O)C(=O)N2CCCC[C@H]2C(=O)NCC(=O)N(C)CC(=O)N(C)[C@@H](C(C)C)C(=O)OC[C@@H](NC(=O)c2nc3ccccc3cc2O)C(=O)N2CCCC[C@H]2C(=O)NCC(=O)N(C)CC(=O)N1C
IC50 [2]: 0.13 nM

CCN(CC)CCNC(=O)c1cc(OC(C)C)nc2ccccc12
CC50 [3]: 11200 nM

C=C1CC[C@@H]2[C@](C)(CO)[C@H](O)CC[C@@]2(C)[C@@H]1C/C=C1/C(=O)OC[C@@H]1Oc1c(Cl)cc(Cl)c2cccnc12
CC50 (SNB-19): > 100000 nM
CC50 (Vero): > 100000 nM

C=C1CC[C@@H]2[C@](C)(CO)[C@H](O)CC[C@@]2(C)[C@@H]1C/C=C1/C(=O)OC[C@@H]1Oc1cccc2ccc(C)nc12
CC50 (SNB-19): > 100000 nM

Cc1cccc2cc(/C=C3\NC(=O)N(Cc4ccccc4)C3=O)c(Cl)nc12
EC50 [4]: 148 nM
EC50 [5]: 520 nM

COc1cc(/C=C/c2ccc3c(C(=O)O)cc(C(=O)O)c(O)c3c2)cc(O)c1O
IC50 [6]: 1600 nM

CN(C)CCNC(=O)c1cc(Oc2ccccc2)nc2ccccc12
EC50 (enterovirus D68): 400 nM
CC50 [3]: 73700 nM
selectivity ratio [7]: 184

COc1nc2ccccc2cc1/C=C1\NC(=O)N(Cc2ccccc2)C1=O
EC50 [4]: 1410 nM
EC50 [5]: 520 nM

Cc1ccc2cc(/C=C3\NC(=O)N(Cc4ccccc4)C3=O)c(Cl)nc2c1
EC50 [4]: 710 nM
EC50 [5]: 520 nM

COc1ccc2nc(OC)c(/C=C3\NC(=O)N(CCc4ccccc4)C3=O)cc2c1
EC50 [4]: 1510 nM
EC50 [5]: 520 nM

O=C1N/C(=C\c2cc3ccccc3nc2Cl)C(=O)N1Cc1ccccc1
EC50 [4]: 50600 nM
EC50 [5]: 520 nM

COc1ccc2cc(/C=C3\NC(=O)N(CCc4ccccc4)C3=O)c(Cl)nc2c1
EC50 [4]: 460 nM
EC50 [5]: 520 nM

COc1ccc2nc(Cl)c(/C=C3\NC(=O)N(Cc4ccccc4)C3=O)cc2c1
EC50 [4]: 1960 nM
EC50 [5]: 520 nM

Cc1ccc2cc(/C=C3\NC(=O)N(CCc4ccccc4)C3=O)c(Cl)nc2c1
EC50 [4]: 2550 nM
EC50 [5]: 520 nM

COc1cc(OC)c2ccc(-c3cccc([N+](=O)[O-])c3)nc2c1
IC50 [8]: 18500 nM

COc1cc2c(c(OC)c1)[C@@H](N1CCCC1=O)C[C@@H](c1cccc(N)c1)N2
IC50 [9]: 50000 nM

CCN(CC)Cc1cc(Nc2ccnc3cc(I)ccc23)ccc1O
IC50 (Ebolavirus): 640 nM
selectivity ratio [10]: > 130

Nc1cccc([C@@H]2C[C@H](N3CCCC3=O)c3ccccc3N2)c1
IC50 [9]: 50000 nM

O=C1N/C(=C\c2cc3ccccc3nc2Cl)C(=O)N1CCc1ccccc1
EC50 [4]: 2920 nM
EC50 [5]: 520 nM

Cc1ccc2nc(Cl)c(/C=C3\NC(=O)N(Cc4ccccc4)C3=O)cc2c1
EC50 [4]: 5540 nM
EC50 [5]: 520 nM

CN(C)CCNC(=O)c1cc(Oc2ccccc2)nc2ccc(F)cc12
EC50 (enterovirus D68): 600 nM

O=C1N/C(=C\c2cccc3ccccc23)C(=O)N1CCc1ccccc1
EC50 [4]: 1930 nM
EC50 [5]: 520 nM

Cc1ccc2nc(Cl)c(/C=C3\NC(=O)N(CCc4ccccc4)C3=O)cc2c1
EC50 [4]: 22800 nM
EC50 [5]: 500 nM

C=CC(C)(C)C1(CC=C(C)C)C(=O)Nc2ccccc2C1OCC=C(C)C (centres undefined)
EC50 [11]: 1640 nM
IC50 [12]: 26900 nM

COc1nc2ccccc2cc1/C=C1\NC(=O)N(CCc2ccccc2)C1=O
EC50 [4]: 420 nM
EC50 [5]: 520 nM

COc1ccc2nc(Cl)c(/C=C3\NC(=O)N(CCc4ccccc4)C3=O)cc2c1
EC50 [4]: 1010 nM
EC50 [5]: 520 nM

Cc1cc(C)c2c(c1)N[C@H](c1cccc(N)c1)C[C@@H]2N1CCCC1=O
IC50 [9]: 50000 nM

COc1ccc2nc(OC)c(/C=C3\NC(=O)N(Cc4ccccc4)C3=O)cc2c1
EC50 [4]: 270 nM
EC50 [5]: 520 nM

CCCCCCCCN(C)Cc1cc(Nc2ccnc3cc(I)ccc23)ccc1O
IC50 (Ebolavirus): 260 nM
selectivity ratio [10]: > 100

CCCCCCNCc1cc(Nc2ccnc3cc(Cl)ccc23)ccc1O
IC50 (Ebolavirus): 290 nM

CN(C)CCNC(=O)c1cc(Oc2cccs2)nc2ccccc12
EC50 (enterovirus D68): 40 nM
selectivity ratio [7]: > 600

CCCCN(CCCC)Cc1cc(Nc2ccnc3cc(Cl)ccc23)ccc1O
IC50 (Ebolavirus): 720 nM
selectivity ratio [10]: > 130

C=C1CC[C@H]2[C@@](C)(CCC(O)[C@@]2(C)CO)[C@@H]1C/C=C1/C(=O)OC[C@H]1Oc1cccc2cccnc12 (some centres undefined)
EC50 (Zika virus): 11000 nM
CC50 at 24 h [13]: 60100 nM
CC50 at 48 h [14]: 22800 nM
selectivity ratio [15]: 5.5
selectivity ratio [16]: 2.1

Cc1cccc2cc(/C=C3\NC(=O)N(CCc4ccccc4)C3=O)c(Cl)nc12
EC50 [4]: 500 nM
EC50 [5]: 520 nM

CC(C)c1ccc2c(Cl)cc(Cl)c(O)c2n1
IC50 (dengue virus type 2): 3030 nM
CC50 at 48 h [17]: 16100 nM

O=C(NCCN1CCCC1)c1cc(Oc2cccs2)nc2ccccc12
EC50 (enterovirus D68): 60 nM
selectivity ratio [7]: > 600

O=C(O)/C=C\c1cc(C(=O)O)c(O)c2cc(/C=C/c3ccc(O)c(O)c3)ccc12
IC50 [6]: 35000 nM

CN(C)CCNC(=O)c1cc(Oc2ccccc2)nc2ccc(Cl)cc12
EC50 (enterovirus D68): 1200 nM

CCN(CC)Cc1cc(Nc2c(Oc3ccccc3)cnc3cc(Cl)ccc23)ccc1O
IC50 (Ebolavirus): 730 nM

CC(C)Oc1ccc2cc(/C=C3\NC(=O)N(CCc4ccccc4)C3=O)c(Cl)nc2c1
EC50 [4]: 330 nM
EC50 [5]: 520 nM

O=C1N/C(=C\c2cccc3ccccc23)C(=O)N1Cc1ccccc1
EC50 [4]: 1520 nM
EC50 [5]: 520 nM

CC(C)Cc1ccc2c(Cl)cc(Cl)c(O)c2n1
IC50 (dengue virus type 2): 490 nM
CC50 at 48 h [17]: 19400 nM

O=C(NCc1ccc(O)c(O)c1)c1ccc2ccc(C(=O)O)c(O)c2n1
IC50 [1]: 5000 nM

O=C(NCc1ccc(O)c(O)c1O)c1ccc2ccc(C(=O)O)c(O)c2n1
IC50 [1]: 1500 nM

COc1cc(NC(=O)c2ccc3ccc(C(=O)O)c(O)c3n2)cc(O)c1O
IC50 [1]: 6500 nM

CCN(CC)Cc1cc(Nc2ccnc3cc(Cl)ccc23)ccc1O [AMODIAQUINE]
selectivity ratio [10]: 37

C=CC(C)(C)C1(CC=C(C)C)C(=O)Nc2ccccc2C1=O (centres undefined) [BUCHAPINE]
IC50 [12]: 29000 nM

CCN(CC)CCCC(C)Nc1ccnc2cc(Cl)ccc12 (centres undefined) [CHLOROQUINE]
CC50 [18]: 250000 nM

COc1c2ccc(O)cc2nc2occc12 [CONFUSAMELINE]
EC50 [19]: < 5850 nM

COc1c2ccoc2nc2c(OC)cccc12 [GAMMA-FAGARINE]
EC50 [19]: < 5850 nM

COc1c2[nH]c3occc3c(OC)c-2ccc1=O [HAPLOPINE]
EC50 [19]: < 5850 nM

CCN(CCO)CCCC(C)Nc1ccnc2cc(Cl)ccc12 (centres undefined) [HYDROXYCHLOROQUINE]
CC50 [18]: 273000 nM
